Data: ChEMBL document CHEMBL1275328, “Targeting the polyamine transport system with benzazepine- and azepine-polyamine conjugates” (J Med Chem, 2010)
Structures can show the parent of a compound that is named as a salt. Calls of active or inactive are those of the source. The calls are words filed in the database; no cut-off is given here.

Assays:
[1] = Inhibition of [14C]spermidine uptake at polyamine transport system in mouse L1210 cells after 10 mins; type: cell-based
Method in brief: (§1)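 2 × 10^6 L1210 cells in 0.6 mL HBSS/20 mM HEPES, 10 min uptake at 37 °C of 1 μM [14C]spermidine with increasing competitor concentrations. IC50 obtained by iterative sigmoidal curve fitting, Ki by Cheng-Prusoff. Spermidine Km from Lineweaver-Burke analysis of uptake at rising labelled substrate. Mean ± SD, three determinations.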

L1210 [2] = assay: Ratio of spermidine Km to compound Ki for polyamine transport system in mouse L1210 cells; type: cell-based; method in brief: as §1
L1210 [3] = assay: Cytostatic toxicity against mouse L1210 cells expressing polyamine transport system after 48 hrs by MTT assay; type: ADME, cell-based; conditions: l1210, 48 h
Method in brief: (§2)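 L1210 cells seeded at 5 × 10^4 cells/mL in RPMI 1640 with 10% FCS and 2 mM aminoguanidine, 37 °C, 5% CO2. Compound added at seeding, 48 h exposure. Growth read as MTT formazan absorbance at 540 nm. Growth taken relative to untreated control cells. Means of three or more experiments.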

CHO = assay: Drug uptake in CHO cells expressing polyamine transport system after 24 hrs by HPLC; type: ADME, cell-based, Cricetulus griseus; conditions: chinese hamster
Method in brief: (§3)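 Compound given at 0.1 to 100 μM for 24 h exposure; medium RPMI 1640/10% FCS with 2 mM aminoguanidine. CHO cells seeded at 2 × 10^5 cells/mL and dosed 24 h after seeding. L1210 cells seeded at 4 × 10^4 cells/mL and dosed at seeding. Cells washed thrice in cold 0.14 M NaCl, sonicated in 0.2 N HClO4. Extracts analysed by ion-pair C18 HPLC with post-column OPA/N-acetylcysteine fluorescence (ex 345, em 455 nm). Protein measured on pellet.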

L1210 [4] = assay: Drug uptake in mouse L1210 cells expressing polyamine transport system after 24 hrs by HPLC; type: ADME, cell-based; conditions: l1210, 24 h; method in brief: as §3
L1210 [5] = assay: Drug uptake in mouse L1210 cells expressing polyamine transport system in presence of ornithine decarboxylase inhibitor DFMO after 48 hrs by HPLC; conditions: l1210, 48 h
[6] = Cytostatic toxicity against mouse L1210 cells expressing polyamine transport system assessed as cell viability at 100 uM after 48 hrs by trypan blue assay; type: ADME, cell-based
Method in brief: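 L1210 cells exposed 48 h to 100 μM compound, viability scored by Trypan blue exclusion.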

[7] = Cytostatic toxicity against mouse L1210 cells expressing polyamine transport system assessed as reduction in cell growth at 10 uM after 48 hrs by MTT assay; type: ADME, cell-based; method in brief: as §2
L1210 [8] = assay: Inhibition of reversion of DFMO-induced cytostatic effect against mouse L1210 cells expressing polyamine transport system at 20 uM pretreated with 1 uM spermine for 24 hrs after DFMO addition measured after 48 hrs by MTT assay; type: functional, cell-based
Method in brief: (§4)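 L1210 cells seeded in 5 mM DFMO. After 24 h, free putrescine, spermidine or spermine added with or without 20 μM test compound. Growth measured by MTT assay 48 h later.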

L1210 [9] = assay: Cytostatic toxicity against mouse L1210 cells expressing polyamine transport system assessed as effect on cell growth upto 20 uM after 48 hrs by MTT assay; type: ADME, cell-based; conditions: l1210, 48 h; method in brief: as §2
L1210 [10] = assay: Inhibition of reversion of DFMO-induced cytostatic effect against mouse L1210 cells expressing polyamine transport system at 20 uM pretreated with 100 uM putrescine for 24 hrs after DFMO addition measured after 48 hrs by MTT assay; type: functional, cell-based; method in brief: as §4
L1210 [11] = assay: Inhibition of reversion of DFMO-induced cytostatic effect against mouse L1210 cells expressing polyamine transport system at 20 uM pretreated with 20 uM spermidine for 24 hrs after DFMO addition measured after 48 hrs by MTT assay; type: functional, cell-based; method in brief: as §4
L1210 [12] = assay: Ratio of drug uptake in mouse L1210 cells at 10 uM in presence of 5 mM ornithine decarboxylase inhibitor DFMO to drug uptake in mouse L1210 cells at 10 uM after 48 hrs by HPLC; type: ADME, cell-based; conditions: l1210, 48 h
Method in brief: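 L1210 cells seeded at 4 × 10^4 cells/mL and given 10 μM conjugate at seeding, ±5 mM DFMO, medium containing 2 mM aminoguanidine. Harvest at 48 h, washed in cold 0.14 M NaCl, perchloric extract. Intracellular conjugate measured by ion-pair HPLC with OPA fluorescence. Ratio is DFMO/control accumulation. Mean ± SD of three determinations; Student's t test.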

| Compound | Ki [1] [µM] | Ratio (L1210 [2]) | Drug uptake (CHO) | Drug uptake (L1210 [4]) | further results |
| --- | --- | --- | --- | --- | --- |
| NCCCCCCCCN | 24.1 | 0.098 | – | – | – |
| NCCCNC[C@@H](O)[C@@H](O)CNCCCN | 5.27 | 0.45 | – | – | – |
| Cl.NCCCNCCCCNCCCNC1=Nc2ccc(N)cc2CCC1 | 0.19 | 12.5 | – | – | Activity (L1210 [3]): Toxic |
| Cl.NCCCNCCCCNCCCNC1=Nc2ccc(Br)cc2CCC1 | 0.14 | 16.9 | – | – | Activity (L1210 [3]): Toxic |
| COc1ccc2c(c1)CCCC(NCCCNCCCCNCCCN)=N2.Cl | 0.23 | 10.3 | – | – | Activity (L1210 [3]): Toxic |
| NCCCCCCCCNC1=Nc2ccccc2CCC1 | 126 | 0.019 | – | – | – |
| NCCCCCNCCCN | 8.03 | 0.29 | – | – | – |
| Cl.NCCCCCNCCCNC1=NCCCCC1 | 45.9 | 0.051 | Dose-dependent effect | Dose-dependent effect | Drug uptake (L1210 [5]): Active |
| Cl.NCCCCNCCCNC1=Nc2ccccc2CCC1 | 4.4 | 0.54 | Dose-dependent effect | Dose-dependent effect | – |
| NCCCNCCCN [NORSPERMIDINE TRIHYDROCHLORIDE] | 5.12 | 0.46 | – | – | – |
| Cl.NCCCNCCCCNCCCNC1=NCCCCC1 | 0.35 | 6.77 | Dose-dependent effect | Dose-dependent effect | Drug uptake (L1210 [5]): Active |
| Cl.NCCCCNCCCCNC1=NCCCCC1 | 5.47 | 0.43 | Dose-dependent effect | Dose-dependent effect | viability at 48 h, 100 µM [6]: > 95%; inhibition at 48 h, 10 µM [7]: 65%; Drug uptake (L1210 [5]): Active |
| NCCCCCCCCNC1=NCCCCC1 | 183 | 0.013 | – | – | – |
| Cl.Cl.NCCCCNC1=NCCCCC1 | 763 | 0.003 | Dose-dependent effect | Dose-dependent effect | Drug uptake (L1210 [5]): Active |
| NCCCCNCCCCN [HOMOSPERMIDINE] | 2.3 | 1.03 | – | – | – |
| Cl.NCCCNCCCNC1=NCCCCC1 | 161 | 0.015 | Dose-dependent effect | Dose-dependent effect | Drug uptake (L1210 [5]): Active |
| NCCCCN [PUTRESCINE DIHYDROCHLORIDE] | 208 | 0.011 | – | – | – |
| NCCCNCCCNCCCNC1=Nc2ccccc2CCC1 | 0.88 | 2.69 | – | – | – |
| Cl.NCCCNCCCCNCCCNC1=Nc2ccc([N+](=O)[O-])cc2CCC1 | 0.12 | 19.8 | – | – | inhibition (L1210 [8]): Active; Activity (L1210 [9]): Non-toxic; inhibition (L1210 [10]): Active; inhibition (L1210 [11]): Active |
| NCCCNCCCNCCCN [NORSPERMINE] | 1.51 | 1.57 | – | – | – |
| NCCCNC[C@@H](O)[C@@H](O)CNCCCNC1=Nc2ccccc2CCC1 | 2.25 | 1.05 | – | – | – |
| Cl.NCCCNCCCCNC1=NCCCCC1 | 44.7 | 0.053 | Dose-dependent effect | Dose-dependent effect | Drug uptake (L1210 [5]): Active |
| Cl.Cl.NCCCCNC1=Nc2ccccc2CCC1 | 35.1 | 0.067 | Dose-dependent effect | Dose-dependent effect | – |
| Cl.NCCCCNCCCNC1=NCCCCC1 | 14.6 | 0.16 | Dose-dependent effect | Dose-dependent effect | viability at 48 h, 100 µM [6]: > 95%; inhibition at 48 h, 10 µM [7]: 30%; Drug uptake (L1210 [5]): Active; Ratio (L1210 [12]): 4 |
| NCCCCNCCCCNCCCCN [HOMOSPERMINE] | 0.73 | 3.25 | – | – | – |
| Cl.NCCCNCCCCNCCCNC1=Nc2ccccc2CCC1 | 0.15 | 15.8 | Dose-dependent effect | Dose-dependent effect | Drug uptake (L1210 [5]): Active |
| NCCCCNCCCCNCCCCNC1=Nc2ccccc2CCC1 | 0.2 | 11.9 | – | – | – |
| NCCCNCCCCNCCCN | 1.34 | 1.77 | – | – | – |
